How the values were obtained:
[1] = test system: R4A monoclonal antibody (anti-dsDNA) binding to DWEYS peptide; assay: Competitive inhibition ELISA: R4A antibody binding to DWEYS-coated plates; parameters: species or system mouse
Method in brief: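 D-DWEYS peptide at 20 µg/mL in PBS pH 7.2 coated overnight at 37 °C, uncovered; blocked with 3% BSA/PBS 1 h at 37 °C. R4A (20 µg/mL) preincubated with test compound at varying concentrations 1 h at 37 °C, then added to washed wells 1 h at 37 °C. AP-goat anti-mouse IgG 1:1000, 1 h RT; pNPP substrate 30–60 min; absorbance at 405 nm.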

[2] = test system: R4A antibody binding to murine glomeruli; assay: Kidney glomeruli R4A binding assay; parameters: species or system mouse; settings: R4A 20 µg/mL preincubated with compound at 50 µM
Method in brief: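 Glomeruli isolated from mice and adhered to glass slides. R4A was preincubated with test compound for 1 h at 37 °C, then applied to the glomeruli for 1 h at room temperature. Slides were washed with PBS. Bound antibody was detected with FITC-conjugated anti-mouse IgG and imaged by fluorescence microscopy.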

[3] = test system: R4A antibody neurotoxicity in hippocampal neurons; assay: Neurotoxicity model: R4A injected into hippocampus, TUNEL staining; type: in vivo; settings: R4A 20 µg/mL preincubated with 50 µM compound, injected into mouse hippocampus
Method in brief: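 Male C57BL/6 mice (30–34 g) under 2.5% avertin ip received a 2 µL stereotaxic injection into the dorsal hippocampus (CA1) of R4A (20 µg/mL) preincubated with vehicle or test compound (50 µM).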

[4] = test system: NZB/W F1 mice (SLE model); assay: NZB/W F1 lupus model efficacy testing; type: in vivo, mouse
Method in brief: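 Female NZB/W F1 mice, randomised to groups (initially n = 10/group), dosed from 22 weeks of age, before severe proteinuria, with test compound or vehicle at 5 mg kg−1 day−1 as two daily ip injections (2.5 mL/kg each). Weekly body weight; proteinuria every 2 weeks; serum stored at −70 °C. Blinded kidney histology scored glomerular sclerosis, cellularity, crescents and interstitial inflammation.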

[5] = Preliminary pharmacokinetics after intravenous or oral dosing; type: in vivo; settings: iv 1 mg/kg or oral gavage 10 mg/kg, male CD-1 mice
[6] = 5 mg/kg chronic dosing, NZB/W F1 mice, versus vehicle

Compound	Inhibition of R4A / anti-dsDNA antibody binding in ELISA (qualitative) [1]	R4A binding to glomerular antigens [2]	Neurotoxic effect of R4A (TUNEL staining, neuronal apoptosis) [3]	other results
saquinavir [Compound 1, reference compound]	dose-dependently inhibited the binding of anti-dsDNA antibodies to target antigens	diminished binding to glomerular antigens	–	–
Cc1c(O)cccc1C(=O)N[C@@H](CSc1ccccc1)[C@H](O)CN1C[C@H]2CCCC[C@H]2C[C@H]1C(=O)NC(C)(C)C [Compound 2, nelfinavir, reference compound]	dose-dependently inhibited the binding of anti-dsDNA antibodies to target antigens	diminished binding to glomerular antigens	–	–
Cc1c(O)cccc1CN[C@@H](CSc1ccccc1)[C@H](O)CN1C[C@H]2CCCC[C@H]2C[C@H]1CNC(C)(C)C [Compound 6, 3-({3-[3-(tert-Butylaminomethyl)octahydroisoquinolin-2-yl]-2-hydroxy-1-phenylsulfanylmethylpropylamino}methyl)-2-methylphenol]	–	decreased the binding of R4A to kidney tissue	abrogated this neurotoxic effect	–
CNCCCN[C@H](CN[C@@H](Cc1ccccc1)C[C@H](O)[C@H](Cc1ccccc1)NCCOc1c(C)cccc1C)C(C)C [Compound 7, 2-[2-(2,6-Dimethylphenoxy)ethylamino]-5-[3-methyl-2-(3-methylaminopropylamino)butylamino]-1,6-diphenylhexan-3-ol]	–	decreased the binding of R4A to kidney tissue	–	–
Cc1cccc(C)c1OCC(=O)N[C@@H](Cc1ccccc1)[C@@H](O)C[C@H](Cc1ccccc1)NC(=O)[C@H](C(C)C)N1CCCNC1=O [Compound 3, lopinavir]	dose-dependently inhibited the binding of anti-dsDNA antibodies to target antigens	–	–	–
CC(C)(C)NC[C@@H]1CC2CCCCC2CN1C[C@@H](O)[C@H](Cc1ccccc1)NC[C@H](CCN)NCC1Nc2ccccc2CC1O (stereo partly drawn) [Compound 5, 2-{[3-Amino-1-({1-benzyl-3-[3-(tert-butylamino-methyl)-octahydro-isoquinolin-2-yl]-2-hydroxy-propylamino}-methyl)-propylamino]-methyl}-1,2,3,4-tetrahydro-quinolin-3-ol]	–	decreased the binding of R4A to kidney tissue	abrogated this neurotoxic effect	Onset of disease ([4]; 5 mg kg−1 day−1 b.i.d. ip, NZB/W F1 mice): delayed onset of disease (26–36 weeks); Body weights versus vehicle ([4]; 5 mg kg−1 day−1 in two daily ip injections, female NZB/W F1 mice from 22 weeks of age): similar; Kidney histology [4, 6]: preserved histology; Mouse IgG staining (autoantibody deposition) in glomeruli [4, 6]: significantly less staining for mouse IgG; Serum anti-DWEYS reactivity ([4]; 5 mg/kg chronic dosing, NZB/W F1 mice, versus vehicle sera): higher anti-DWEYS reactivity; Combined kidney pathology score ([4]; blinded histopathology, 60 weeks, versus vehicle, p < 0.05): significantly lower standard combined pathology scores; PK profile (comparative) [5]: exhibited the best PK profile; Tolerability in PK study [5]: well tolerated at the administered dose levels

Source: article PMC5592695 (Journal of medicinal chemistry, 2016)
